One series has as its target A3G-ssDNA complex (Homo sapiens, UniProt Q9HC16). The series can be described thus: EMSA of A3G-ssDNA complex formation. It counts as binding. To be noted: 0.64 μM A3G, 0.08 μM ssDNA, 50 μM compound, dose response 2, 5, 10 μM. In general terms: Mobility shift assays separate free from complexed probe on a gel.
In the next series the target is A3G C321A (Homo sapiens, UniProt Q9HC16, C321A). The series can be described thus: deaminase assay with A3G-C321A mutant. It counts as biochemical. To be noted: dose response, parallel to wildtype A3G. Put shortly: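 Wildtype A3G and the C321A mutant were purified side by side as myc-His proteins (>80% homogeneity) from HEK293T cells and tested at varying test compound concentrations. Reactions ran 2 h at 37 °C with 6-FAM/TAMRA ssDNA and UDG, followed by NaOH cleavage, neutralisation and fluorescence at 490/520 nm. Triplicates were normalised to DMSO-only controls and given as mean with SD.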
A3G C321A, sequence (Q9HC16 whole entry C321A): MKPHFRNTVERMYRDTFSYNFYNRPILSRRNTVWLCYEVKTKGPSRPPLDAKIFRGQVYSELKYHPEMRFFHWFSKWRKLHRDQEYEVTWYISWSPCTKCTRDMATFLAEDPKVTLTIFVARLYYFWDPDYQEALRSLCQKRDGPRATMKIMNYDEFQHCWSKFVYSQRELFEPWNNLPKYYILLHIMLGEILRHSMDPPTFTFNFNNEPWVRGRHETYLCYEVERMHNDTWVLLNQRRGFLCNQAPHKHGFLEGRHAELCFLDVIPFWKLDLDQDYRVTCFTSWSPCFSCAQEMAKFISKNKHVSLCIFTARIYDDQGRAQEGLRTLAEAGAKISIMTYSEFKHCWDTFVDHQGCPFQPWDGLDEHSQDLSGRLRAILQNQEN

The target of a further series is human A3A (APOBEC3A) (Homo sapiens, UniProt P31941). The series can be described thus: fluorescence-based ssDNA cytosine deaminase assay, A3A. It counts as biochemical.
human A3A (APOBEC3A), sequence (P31941 whole entry): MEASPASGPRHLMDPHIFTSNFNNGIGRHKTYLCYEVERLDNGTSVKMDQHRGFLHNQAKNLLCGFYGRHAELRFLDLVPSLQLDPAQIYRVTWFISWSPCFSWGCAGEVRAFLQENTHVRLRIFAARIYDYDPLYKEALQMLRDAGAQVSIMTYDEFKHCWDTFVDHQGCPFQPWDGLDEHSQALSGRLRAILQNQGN
The next series concerns the target A3G-C308A (Homo sapiens, UniProt Q9HC16, C308A). Briefly: deaminase assay with A3G-C308A mutant. It counts as biochemical. To be noted: varying concentrations, parallel to wildtype A3G. Put shortly:
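Full-length human A3G-C308A-mycHis and wildtype A3G were purified from HEK293T cells via the C-terminal His6 tag and assayed in parallel over varying test compound concentrations. Enzyme was diluted in Tris pH 7.4 buffer with protease inhibitors, then incubated 2 h at 37 °C with 10 pmol 6-FAM/TAMRA ssDNA and UDG. NaOH was added for 30 min at 37 °C, then neutralised. Fluorescence read at ex 490/em 520 nm.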

Another series has as its target HIV-1 RNase H (Human immunodeficiency virus type 1 group M subtype B, UniProt P04585). Briefly: HIV-1 RNase H inhibition assay. It counts as biochemical.
The target of the next series is full-length A3G Cys321 (Homo sapiens, UniProt Q9HC16). The series can be described thus: LC-MS/MS of tryptic peptides of inhibitor-treated A3G. It counts as binding. To be noted: full-length A3G incubated with compound, in-gel trypsin digestion.
full-length A3G Cys321, sequence (Q9HC16 whole entry): as the sequence (Q9HC16 whole entry C321A) above, with A321C counted along it
A further series has as its system murine model of diabetes. To be noted: oral dosing; cited from earlier work.
The target of series [1] is E. coli uracil DNA glycosylase (UDG) (Escherichia coli, UniProt P12295). Briefly: UDG assay. It counts as biochemical.
E. coli uracil DNA glycosylase (UDG), sequence (P12295 whole entry): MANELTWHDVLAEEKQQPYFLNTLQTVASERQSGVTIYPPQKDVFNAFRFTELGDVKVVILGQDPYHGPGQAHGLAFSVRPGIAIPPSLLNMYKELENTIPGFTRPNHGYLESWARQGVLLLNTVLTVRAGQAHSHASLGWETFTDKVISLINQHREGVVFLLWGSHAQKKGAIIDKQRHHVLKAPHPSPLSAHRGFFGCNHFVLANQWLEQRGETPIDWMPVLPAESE
The target in the next series is human A3G (APOBEC3G) (Homo sapiens, UniProt Q9HC16). The series can be described thus: fluorescence-based ssDNA cytosine deaminase assay, A3G. It counts as biochemical.
human A3G (APOBEC3G), sequence (Q9HC16 whole entry): as the sequence (Q9HC16 whole entry C321A) above, with A321C counted along it
For series [2] the following is noted: cited from earlier work.
The target in a further series is HIV-1 integrase (Human immunodeficiency virus type 1 group M subtype B, UniProt P04585). Briefly: concerted HIV-1 integration assay. It counts as biochemical.
For series [3], the system named is A3A-loop 6 (C321 loop of A3G swapped into A3A). Briefly: deaminase assay with A3A-loop 6 swap mutant. The conditions noted are these: 50 μM compound. It counts as biochemical, human.
The mark [4] stands for this setting: read-out: IC50 Values A3A, dose response, purified A3A-mycHis.
Setting [5] is: read-out: IC50 Values RNase H, A3G inhibitors, this study.
[6] abbreviates: read-out: IC50 Values UDG, no deaminase, uracil ssDNA substrate.
Where [7] appears, read: read-out: IC50 Values A3G, dose response, purified full-length A3G-mycHis.

Structures are written as SMILES. pIC50: −log10 of the molar value. Counter-ions that a name gives are not always drawn. Like-named read-outs stand apart in the source and are kept apart here.

Usually pIC50 stands for the IC50 on a negative log10 scale, so that one unit is a factor of ten.

A3G-ssDNA complex, sequence (Q9HC16 whole entry, one chain of several): as the sequence (Q9HC16 whole entry C321A) above, with A321C counted along it
A3G-C308A, sequence (Q9HC16 whole entry C308A): as the sequence (Q9HC16 whole entry C321A) above, with C308A, A321C counted along it

As to `CN(N=O)c1ccc(O)c(O)c1` [MN30, Methyl-3,4-dephostatin], the “inhibition of A3G's ssDNA binding activity (A3G-ssDNA complex formation)” value (shortened to “inhibition … (A3G-ssDNA complex formation)”) at A3G-ssDNA complex is “no inhibition”. For the same molecule, the “susceptibility of A3G C321A deaminase activity to inhibition” value on A3G C321A is listed as “fully resistant”. In addition, the pIC50 was under 3.70 on human A3A (APOBEC3A) (setting [4]), under 4.60 on HIV-1 RNase H (setting [5]), under 3.70 in series [1] (setting [6]) and 5.04 on human A3G (APOBEC3G) (setting [7]). In addition, on A3G-C308A, the “susceptibility of A3G-C308A deaminase activity to inhibition” value is listed as “wildtype susceptibility”. Moreover, the “mass addition to C321 containing tryptic peptide (covalent modification)” value on full-length A3G Cys321 is 167.11 Da. Moreover, in the series with murine model of diabetes, the “efficacy in a murine model of diabetes” value is listed as “demonstrated efficacy”.

Turning to `CN(N=O)c1cc(O)ccc1O` [MN10, Dephostatin], the “inhibition … (A3G-ssDNA complex formation)” value at A3G-ssDNA complex is “only exceptions”. Besides, the pIC50 against human A3A (APOBEC3A) is 3.82; in [1], under 3.70; at human A3G (APOBEC3G), 6.37. Moreover, the stability entry in series [2] is “too unstable for most biological applications”.

On to `Oc1cc2c(cc1O)[C@H]1c3ccccc3CN[C@@H]1CC2` (racemic) [MN8, Dihydrexidine hydrochloride], for which the pIC50 was under 3.70 on human A3A (APOBEC3A); under 4.60 against HIV-1 RNase H; under 3.70 in series [1]; 6.23 against human A3G (APOBEC3G); under 4.60 against HIV-1 integrase.

As for `Oc1cc(O)cc(/C=C/c2ccc(O)c(O)c2)c1` [MN32, Piceatannol], the pIC50 was 3.70 at human A3A (APOBEC3A); 6.41 on HIV-1 RNase H; under 3.70 in series [1]; 5.74 against human A3G (APOBEC3G); under 4.60 at HIV-1 integrase. The “inhibition of A3A-loop 6 deaminase activity” value in series [3] is “very little inhibition”.

`CN1CCc2cccc3c2[C@H]1Cc1ccc(O)c(O)c1-3` [MN2, R-(−)-Apomorphine hydrochloride hemihydrate]: the pIC50 against human A3A (APOBEC3A) was under 3.70; on HIV-1 RNase H, under 4.60; in series [1], under 3.70; against human A3G (APOBEC3G) it was 5.89; against HIV-1 integrase, under 4.60.

In the case of `O=c1cc(O)cc(/C=C/c2ccc(O)c(O)c2)o1` [MN24, Hispidin], the pIC50 against human A3A (APOBEC3A) is under 3.70; in series [1], under 3.70; against human A3G (APOBEC3G), 5.70; against HIV-1 integrase, under 4.60. The “inhibitory activity against RNase H (in words)” value against HIV-1 RNase H is “modest micromolar inhibitory activity”.

As to `Br.Oc1ccc(C2CNCc3sccc32)cc1O` (centres unmarked) [MN35, SKF-89626 hydrobromide], on A3G-ssDNA complex, the “inhibition … (A3G-ssDNA complex formation)” value is reported as “only exceptions”. The pIC50 was under 3.70 at human A3A (APOBEC3A) (setting [4]), 5.66 at HIV-1 RNase H (setting [5]), under 3.70 in series [1] (setting [6]) and 5.89 at human A3G (APOBEC3G) (setting [7]). In addition, on HIV-1 RNase H, the “inhibitory activity against RNase H (in words)” value is on record as “modest micromolar inhibitory activity”.

These data come from article PMC3306499 (ACS Chemical Biology, 2012).
